Tests used:
L1210 [1] = assay: In vitro inhibition of cell growth (Cytostatic activity) of mouse leukemia L1210 cells (ATCC CCL 219); assay type: functional, cell-based
CCRF-CEM [2] = assay: In vitro inhibition of cell growth (Cytostatic activity) of human T-lymphoblastoid CCRF-CEM cell line (ATCC CCL 119); assay type: functional, cell-based
Summary of the method: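 CCRF-CEM cells grown in RPMI 1640 with L-glutamine (0.3 g/L) and 10% bovine serum, seeded at 10⁵ mL^-1. After 24 h at 37 °C under CO₂, compounds were added at five concentrations. Cells were counted with a cell counter 72 h after addition. IC50 values were derived from the counts.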

HeLa [3] = assay: In vitro inhibition of cell growth (Cytostatic activity) of human cervix carcinoma HeLa S3 cells (ATCC CCL 2.2); assay type: functional, cell-based
L1210 [4] = assay: In vitro inhibition of cell growth (Cytostatic activity) of mouse leukemia L1210 cells (ATCC CCL 219); inhibition @ 10 uM/L; assay type: functional
CCRF-CEM [5] = assay: In vitro inhibition of cell growth (Cytostatic activity) of human T-lymphoblastoid CCRF-CEM cell line (ATCC CCL 119); inhibition @ 10 uM/L; assay type: functional
HeLa [6] = assay: In vitro inhibition of cell growth (Cytostatic activity) of human cervix carcinoma HeLa S3 cells (ATCC CCL 2.2); inhibition @ 10 uM/L; assay type: functional

SMILES	IC50 (L1210 [1]) [µM]	IC50 (CCRF-CEM [2]) [nM]	IC50 (HeLa [3]) [µM]	Inhibition (L1210 [4]) [%]	Inhibition (CCRF-CEM [5]) [%]	Inhibition (HeLa [6]) [%]
OC[C@H]1O[C@@H](n2cnc3c(-c4ccccc4)ncnc32)[C@H](O)[C@@H]1O	9	700	2.7			
CC(=O)OC[C@H]1O[C@@H](n2cnc3c(-c4ccc(F)cc4)ncnc32)[C@H](OC(C)=O)[C@@H]1OC(C)=O		4000	15	<20		
CC(=O)OC[C@H]1O[C@@H](n2cnc3c(-c4ccc(F)cc4F)ncnc32)[C@H](OC(C)=O)[C@@H]1OC(C)=O				<20	<20	<20
CC(=O)OC[C@H]1O[C@@H](n2cnc3c(-c4ccccc4C)ncnc32)[C@H](OC(C)=O)[C@@H]1OC(C)=O				<20	<20	<20
COc1ccc(-c2ncnc3c2ncn3[C@@H]2O[C@H](COC(C)=O)[C@@H](OC(C)=O)[C@H]2OC(C)=O)cc1	17	4300	19			
CC(=O)OC[C@H]1O[C@@H](n2cnc3c(-c4ccc(C)cc4)ncnc32)[C@H](OC(C)=O)[C@@H]1OC(C)=O				<20	<20	<20
CC(=O)OC[C@H]1O[C@@H](n2cnc3c(-c4ccc(F)c(F)c4)ncnc32)[C@H](OC(C)=O)[C@@H]1OC(C)=O		8300	15	<20		
CC(=O)OC[C@H]1O[C@@H](n2cnc3c(-c4ccccc4)ncnc32)[C@H](OC(C)=O)[C@@H]1OC(C)=O		10500		<20		<20
COc1cccc(-c2ncnc3c2ncn3[C@@H]2O[C@H](COC(C)=O)[C@@H](OC(C)=O)[C@H]2OC(C)=O)c1				<20	<20	<20
CC(=O)OC[C@H]1O[C@@H](n2cnc3c(-c4ccc(Cl)cc4)ncnc32)[C@H](OC(C)=O)[C@@H]1OC(C)=O		4300		<20		<20
CCOc1ccc(-c2ncnc3c2ncn3[C@@H]2O[C@H](COC(C)=O)[C@@H](OC(C)=O)[C@H]2OC(C)=O)cc1		3800		<20		<20
CCOc1ccc(-c2ncnc3c2ncn3C2O[C@H](CO)[C@@H](O)[C@H]2O)cc1 (some centres not stated)	2.5	600	5			
COc1cccc(-c2ncnc3c2ncn3C2O[C@H](CO)[C@@H](O)[C@H]2O)c1 (some centres not stated)		4800				
COc1ccc(-c2ncnc3c2ncn3C2O[C@H](CO)[C@@H](O)[C@H]2O)cc1 (some centres not stated)	1.5	250	4.3			
OC[C@H]1OC(n2cnc3c(-c4ccc(F)c(F)c4)ncnc32)[C@H](O)[C@@H]1O (some centres not stated)	20	1400	2.5			
OC[C@H]1OC(n2cnc3c(-c4ccc(F)cc4)ncnc32)[C@H](O)[C@@H]1O (some centres not stated)	4.5	750	2.5			
Cc1ccc(-c2ncnc3c2ncn3C2O[C@H](CO)[C@@H](O)[C@H]2O)cc1 (some centres not stated)		1500				
OC[C@H]1OC(n2cnc3c(-c4ccc(Cl)cc4)ncnc32)[C@H](O)[C@@H]1O (some centres not stated)		900	5			
Cc1ccccc1-c1ncnc2c1ncn2C1O[C@H](CO)[C@@H](O)[C@H]1O (some centres not stated)				<20	<20	<20

Reference: ChEMBL document CHEMBL1133165, “Synthesis and cytostatic activity of substituted 6-phenylpurine bases and nucleosides: application of the Suzuki-Miyaura cross-coupling reactions of 6-chloropurine derivatives with phenylboronic acids” (J Med Chem, 2000)
